Shown are actives, neighbours in structure and some others; about 3.5% of the full set was active somewhere.
RGS4 block – human RGS4 inhibition; P49798; HEK293 M3R/RGS4 inducible, Fluo-4 calcium flux; stronger effect = higher value; triggered by carbachol at its EC20; B-score at 10 µM; actives 0.45% (n = 310,000); AID 463165;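 active means B-score, a plate-corrected calcium signal, over three deviations above library mean, with baseline fluorescence within five deviations of library mean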;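 further: RGS4 expression induced by doxycycline in cells with stable M3 receptor; B-score is computed from the integrated fluorescence ratio over baseline after carbachol; higher B-score means a larger calcium signal and so more RGS4 inhibition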
Target sequence (P49798 whole entry, looked up): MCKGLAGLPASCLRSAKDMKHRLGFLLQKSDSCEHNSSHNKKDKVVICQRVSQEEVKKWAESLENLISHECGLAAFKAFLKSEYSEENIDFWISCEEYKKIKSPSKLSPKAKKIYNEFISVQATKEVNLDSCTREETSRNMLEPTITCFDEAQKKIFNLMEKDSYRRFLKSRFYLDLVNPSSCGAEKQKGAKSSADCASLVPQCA
MrgX1 antagonist – blocks BAM8-22 activation of human MrgX1 receptor; Q96LB2; MRGX1-HEK293 calcium flux, Fluo-4, BAM8-22 antagonism; stronger effect = lower value; B-score at 10 µM; actives 1.3% (n = 310,000); AID 588676;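 active means calcium-response B-score plate-corrected more than 3 library SD below zero, starting fluorescence within 5 deviations, no agonist response on first addition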;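 further: peak minus trough fluorescence over baseline after final BAM8-22 challenge near maximal dose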
Target sequence (Q96LB2 whole entry, looked up): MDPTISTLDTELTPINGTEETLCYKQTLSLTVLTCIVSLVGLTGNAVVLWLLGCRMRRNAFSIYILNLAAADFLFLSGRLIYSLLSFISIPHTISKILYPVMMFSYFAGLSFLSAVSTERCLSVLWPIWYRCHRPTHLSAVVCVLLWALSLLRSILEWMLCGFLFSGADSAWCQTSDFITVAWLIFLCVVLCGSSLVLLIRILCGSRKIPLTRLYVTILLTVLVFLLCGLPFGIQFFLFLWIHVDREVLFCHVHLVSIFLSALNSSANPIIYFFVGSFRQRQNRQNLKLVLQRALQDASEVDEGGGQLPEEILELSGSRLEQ
RGS4 act – potentiators or activators of RGS4. HEK293 M3R/inducible RGS4, carbachol calcium flux Fluo4; stronger effect = lower value. B-score at 10 µM. actives 0.92% (n = 310,000). AID 463111;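 active means B-score of the integrated calcium signal more than 4 SD below the library mean, with starting fluorescence not abnormally high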;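 further: negative B-score means reduced calcium response which marks RGS4 activation or potentiation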
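Material: Inducible-RGS4 HEK293 cells carrying M3 receptor; also added: carbachol at ECmax as muscarinic agonist stimulus; incubation: compound preincubation 20 min at room temperature before agonist; signal: Fluo4-AM (2 µM) calcium-flux fluorescence, kinetic read; measure: integrated calcium ratio converted to B score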
MrgX1 PAM – allosterically activates human MrgX1 receptor signaling; actives 0.63% (n = 310,000); AID 588675; MrgX1-HEK293, Fluo-4 calcium flux, FDSS; stronger effect = higher value; B-score at 10 µM;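 active means plate-corrected calcium response at least 3 library SD above typical, normal starting fluorescence, not activating the receptor alone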;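 further: compound read alongside a low EC10 to EC30 dose of BAM8-22 agonist; peak minus trough fluorescence over baseline measured at the second addition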
MrgX1 ag – human MrgX1 receptor agonism, primary screen; Q96LB2; actives 0.44% (n = 310,000); MrgX1-HEK293 cells, Fluo-4 calcium fluorescence, agonist mode; stronger effect = higher value; B-score at 10 µM; AID 588627;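 active means calcium response B-score plate-corrected fluorescence ratio at least 3 library SD, with starting fluorescence B-score inside 5 SD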
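Material: MrgX1-expressing HEK293 cells; input: 15,000 cells per well; doses: test compound given as first of three sequential additions; schedule: overnight plating before 1 h dye loading; technique: Fluo-4 NW calcium-flux fluorescence, kinetic read; evaluation: baseline-normalised fluorescence change ratio, B-scored; control set: plate-wise positive and negative controls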
Of the large screens only hits and unclear results are named; the others gave an inactive call.

O=C(CCCO)c1ccc2c(c1)OCCO2	none
CS(=O)(=O)C1=NSC2=NC(=O)/C(=C\c3ccc(OC(=O)c4ccco4)cc3)C(=N)N21	MrgX1 PAM 25
COC(=O)CN1C(=O)CC(C)(C)Sc2ccccc21	none
Cc1[nH]c(=O)nc(SCc2cccc(Cl)c2)c1C#N	none
COc1ccc2nc(C)cc(SCC(=O)N/N=C/c3cccc4ccccc34)c2c1	none
Fc1cccc(Cc2noc(CN3CCSCC3)n2)c1	none
O=C(NCc1ccccn1)c1nc(-c2cccs2)no1	none
O=C1c2ccccc2C(=O)N1c1nc2nccc(-c3ccccc3)n2n1	none
COc1ccc2nc(NC(=O)c3ccc([N+](=O)[O-])o3)sc2c1	MrgX1 PAM 11.7
CC(=O)Nc1nc(-c2ccc3c(c2)CCN3S(C)(=O)=O)cs1	none
CCCCCc1ccc(OCCCC[n+]2cccc(C)c2)c(CCCCC)c1	RGS4 act -8.7
N#C/C(=C\c1ccccc1[N+](=O)[O-])C(=O)NC1CCCCC1	MrgX1 ag 35
Cc1nc(N2CCOCC2)c2c(C)c(C(=O)Nc3ccccc3Cl)sc2n1	none
CC1=NN(c2ccccc2)C(=O)/C1=C/C=C/c1ccccc1	none
COc1ccc(C2=[N+]([O-])C(C)(C)C(c3ccccc3)=N2)cc1	none
O=C(CN1CCN(C/C=C/c2ccccc2)CC1)NC(=O)NC1CCCCC1	RGS4 act -7
O=C1N/C(=C/c2cccn2-c2ccccc2)C(=O)N1Cc1ccc(F)cc1	none
CCCCCC(=O)Nc1cccc(C2=NOC3(C2)C[C@@H](C(N)=O)N(C(=O)c2ccc(OC)cc2)C3)c1 (some centres undefined)	none
CC[N+](CC)(CC)C/C(N)=N/O	MrgX1 antagonist -6.1
CC1=NOC(=O)/C1=C\c1ccc(-c2cccc(Cl)c2)o1	RGS4 act -8.9
O=C(NC(=S)NNC(=O)c1ccccc1O)c1ccco1	MrgX1 ag 30
C#CCSc1ncc(-c2ccccc2)cn1	MrgX1 antagonist -7.5
COC(=O)C1=C(C)NC2=C(C(=O)CCC2)C1c1cccs1 (centres undefined)	none (no result: MrgX1 antagonist, MrgX1 PAM, MrgX1 ag)
Cc1c(CCC(=O)O)c(=O)oc2c(C)c3occ(-c4ccc(Cl)cc4)c3cc12	MrgX1 PAM 6.61
CC(CN1CCOCC1)OC(=O)c1cccs1 (centres undefined)	none
C[C@@H]1CN(C2CCN(Cc3nc(C(c4ccccc4)c4ccccc4)no3)CC2)C[C@H](C)O1	none
O=C1c2ccccc2C(=O)C1c1ccc(Cl)cc1	MrgX1 antagonist -6.5
CN1CCN(C(=O)CCCN2C(=O)/C(=C/c3cccc(Br)c3)SC2=S)CC1	RGS4 act -7.16 (no result: MrgX1 antagonist, MrgX1 PAM, MrgX1 ag)
CCOc1ccc(S(=O)(=O)Nc2ccc(C(=O)NCC(C)(C)N3CCOCC3)cc2)cc1	MrgX1 antagonist -4.93
Oc1cccc2ccc(Nc3ccccn3)nc12	MrgX1 antagonist -7.4
CCN(CC(=O)Nc1ccc2c(c1)OCCO2)C(=O)CC(NC(C)=O)c1ccccc1 (centres undefined)	MrgX1 antagonist -7.4
O=C(Nc1ccc(NC(=O)c2cc3ccccc3o2)cc1)c1ccc2c(c1)OCCO2	none
CCOC(=O)C1CCN(C(=O)C2CCN(c3nc4ccc(OC)cc4s3)CC2)CC1	MrgX1 antagonist -5.5
COc1ccc(S(=O)(=O)N(C)CC(=O)NCCC2=CCCCC2)cc1OC	MrgX1 antagonist -5.91
CCN(CC(=O)Nc1ccc2c(c1)OCCO2)C(=O)/C=C/c1ccccc1	none
CC(C)CN1C(=S)SC(C)(C)C1n1oc(=O)n(-c2ccc(Cl)cc2)c1=O (centres undefined)	RGS4 act -11
CC(/C=C1\SC(=Nc2cccnc2)NC1=O)=C\c1ccccc1	none
O=C(COC(=O)Cc1cccc(C(F)(F)F)c1)Nc1ccccc1	none
Cc1nc2ccc(NC(=O)c3cc(S(=O)(=O)N(C)c4ccccc4)ccc3Cl)cc2s1	none
OC(COc1ccc(C2C=CCC2)cc1)CN1CCCCC1 (centres undefined)	RGS4 act -7
Cc1ccc(NCc2cccnc2)c(Br)c1	none
Cc1ccc(C)c(S(=O)(=O)N2CCCC2CNC(=O)C(=O)NCCc2ccco2)c1 (centres undefined)	none
CCOC(=O)c1nnn(CC(=O)N2N=C(c3cc(C)ccc3C)CC2c2ccc(OC)cc2)c1C(=O)OCC (centres undefined)	none
COc1cccc(C2c3c(-c4cc(Cl)c(C)cc4O)n[nH]c3C(=O)N2Cc2cccnc2)c1 (centres undefined)	RGS4 block 11
CCCCc1cc(=O)oc2cc(C)cc(OCC(=O)NCc3ccncc3)c12	MrgX1 PAM 7.2
CC(C)N1C(=O)CCC1C(=O)N1CCC(Cc2ccccc2)CC1 (centres undefined)	MrgX1 antagonist -5.94
O=C(N/N=C/c1ccc(F)cc1)c1cc(-c2ccco2)nc2ccccc12	none
Nc1c2c(nc3ccc(Br)cc13)N(C1CCCCC1)CC2	MrgX1 PAM 14.4
Cc1cc(/C=C2/C(=N)N3C(=NC2=O)SN=C3S(C)(=O)=O)c(C)n1-c1ccccc1F	MrgX1 PAM 11

Source: PubChem (Johns Hopkins Ion Channel Center)
